Results gathered from unrelated publications.
Protocols differ between the studies behind these lines.
Target: 5'-AMP-activated protein kinase catalytic subunit alpha-1 (PRKAA1, Homo sapiens, UniProt Q13131)
Technique: competition with immobilised ligand

For O=C(NC[C@@H]1[C@H]2CN(C(=O)OCc3cc(C(F)(F)F)cc(C(F)(F)F)c3)C[C@@H]12)c1ccc2[nH]nnc2c1, the remaining binding was 100% (cell-free assay; 1 µM).
With Cc1cnn2ncc(-c3ccnc(N(C)C)n3)c2c1 the remaining binding was 93% (binding; 1 µM).
The remaining binding of CS(=O)(=O)NCC[C@H](NC(=O)c1cncc2c1cnn2-c1ccc(F)cc1)c1ccnc(S(C)(=O)=O)c1 is reported as 100% (cell-free assay; 1 µM).
With CN(C)c1ncc(F)c(-c2cnn3ncccc23)n1 the remaining binding was 48% (binding; 1 µM).
The remaining binding of Cc1cnc(Nc2ccc(C(=O)N3CCC(N4CCCC4)CC3)cc2)nc1-c1cc2ccccc2s1 is reported as 7.9% (binding; 1 µM).
For COc1ncc2cc3ccccc3nc2c1C#N, the remaining binding was 100% (cell-free assay; 5 µM).
O=C(NCC1CCOCC1)c1n[nH]cc1NC(=O)c1c(F)cccc1F has a remaining binding of 93% (binding; 1 µM).
For CNCc1ccccc1-c1csc([C@@H](C)Nc2nc(C)nc3cc(OC)c(OC)cc23)c1, the remaining binding was 100% (cell-free assay; 1 µM).
With C[C@@H]1CCN(c2nccc(-c3cnn4ncccc34)n2)C1 the remaining binding was 99% (binding; 1 µM).
O=S(=O)(NC1CCC(c2cc(F)ccc2F)(S(=O)(=O)c2ccc(Cl)cc2)CC1)C(F)(F)F (stereo not drawn) gave a remaining binding of 100% (cell-free assay; 1 µM).
O=C(NCCCN1CCOCC1)c1ccc(Nc2ncc(Cl)c(-c3ccc(Cl)s3)n2)cc1 has a remaining binding of 15% (binding; 1 µM).
With F[C@@H]1CCN(c2nccc(-c3cnn4ncccc34)n2)C1 the remaining binding was 85% (binding; 1 µM).
For COc1cnc(Nc2cccc(S(N)(=O)=O)c2)nc1N1CCN(c2ccccc2)CC1, the remaining binding was 100% (binding; 1 µM).
The remaining binding of CS(=O)(=O)c1cc(C2(NC(=O)c3cncc4c3cnn4-c3ccc(F)cc3)CC2)ccn1 is reported as 99% (cell-free assay; 1 µM).
N[C@H]1CCN(c2nccc(-c3cnn4ncccc34)n2)C1 has a remaining binding of 100% (binding; 1 µM).
O=C(c1ccc(Nc2nccc(-c3cc4ccccc4s3)n2)cc1)N1CCC(N2CCCC2)CC1 has a remaining binding of 36% (binding; 1 µM).
NS(=O)(=O)c1cc(NC(=O)C2(c3ccccc3Cl)CC2)ccc1Oc1cccc(Cl)c1 gave a remaining binding of 80% (cell-free assay; 1 µM).
CNC(=O)[C@@H]1CC[C@@H](n2c(-c3ccc4cnccc4c3)nc3ccc(C(=O)NCc4cccc(C(N)=O)c4)cc32)C1 gave a remaining binding of 84% (binding; 1 µM).
For FC(F)(F)Oc1cccc(-c2cnc3ccc(-c4ccncc4)nn23)c1, the remaining binding was 96% (cell-free assay; 5 µM).
CN(C)c1nccc(-c2cnc3ncccn23)n1 gave a remaining binding of 100% (binding; 1 µM).
c1cncc(-c2cccc(Nc3nccc(NC4CCCCC4)n3)c2)c1 has a remaining binding of 15% (binding; 10 µM).
